For 38 variants, yeast fitness results are on record in the RNAGym collection of RNA variant scans (doi:10.1126/science.aae0568).

Fewer inactive variants are shown than the library holds.

B1: tRNA (parent)
chain: GUUCCGUUGGCGUAAUGGUAACGCGUCUCCCUCCUAAGGAGAAGACUGCGGGUUCGAGUCCCGUACGGAACG

The variants in this data set derive from B1. Briefly: yeast fitness relative to wild type (ratio to wild type); higher = fitter; tRNA-Arg(CCU), competitive growth, 37 C, YPD. In outline:
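Variants of the tRNA-Arg(CCU) gene, chemically synthesised with a 3% per-site mutation rate at 69 sites, were placed at the native genomic locus in Saccharomyces cerevisiae. The pooled strains were competed in YPD at 37°C for 24 hours in six parallel replicates. Gene amplicons from the start population and from each end population were read by 100-nucleotide paired-end sequencing. Darwinian fitness relative to wild type came from changes in genotype frequencies; genotypes needed ≥ 100 starting reads, and estimates < 0.5 were set to 0.5.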
Take GUUCCAUUGGAGUAAUGGUAACGUGUCUCCCUCCUAAGGAGAAGACUGCGGGUUCGAGUCCCGUACGGAACG [G6A C11A C24U]: the yeast fitness was at most 0.5. The value for GUUCCAUUGGCGUAAUGGUAACGCGUCUCCCUCCUAAGGUGAAGACUGCGGGUUGGAGUCCCCUACGGAACG [G6A A40U C55G G63C] was at most 0.5; that for GUUCCAUUGGCGUAAUGGUAACGCGUCUCCCUCCUAAGGAGAAGCCUGCGGGUUGGAGUCUCGUACGGAACG [G6A A45C C55G C61U] was at most 0.5. The value for GUUCCAUUGGAGUAAUGGUAACGCGUCUCCCUCCUAAGGAGAAGAGUGCGGGUUCGAGUCCCGUACGGAACG [G6A C11A C46G] was at most 0.5; that for GUUCCAUUGGCGUAAUGGUAACGCGUCUCCCUCCUAAGGAGAAGGCUGCGGGUUCGAGUCCCGUACGGAACG [G6A A45G] was 0.928. The value for GUUCCAUUGGCGUAAUGGUAACGCGUCUCCCUCCUAAGGAGCAGACUGCGGGUUCGAGUCCCGUACGGAGCG [G6A A42C A70G] was at most 0.5; that for GUUCCAUUGGCGUAAUGGUAACGCGUCUCCCUCCUAAGGAGACGACUGCGGGUUCGAGUCCAGUACGGAACG [G6A A43C C62A] was 0.551. On to GUUCCAUUGGAGUAAUGGUAACGCGUCUCCCUCCUAAGGGGAAGACUGCGGGUUCGAGUCCCGUACGGAACG [G6A C11A A40G], for which the yeast fitness was at most 0.5. GUUCCAUUGGCGUAAUGGUAACGCGUCUCCCUCCUAAGGAGUAGACUGCGGGUUCGAGUCCAGUACGGAACG [G6A A42U C62A]: the yeast fitness was found to be 0.53. The value for GUUCCAUUGGCGUAAUGGUAACGCGUCUCCCUCCUAAGGGGAAGACUGCGGGUUCGAGUCCCGUACGGAACG [G6A A40G] was 0.842.

Take GUUCCAUUGGAGUAAUGGUGACGCGUCUCCCUCCUAAGGAGAAGACUGCGGGUUCGAGUCCAGUACGGAACG [G6A C11A A20G C62A]: the yeast fitness was at most 0.5. Under GUUCCAUUGGCGUAAUGGUAACGCGUCUCCCUCCUAAGGAGAAGUCUACGGGUUAGAGUCCCGUACGGAACG [G6A A45U G48A C55A] stands at most 0.5. In the case of GUUCCAUUGGCGUAAUGGUAACGCGUCUCCCUCCUAAGGAGUAGACUGCGGGUUCGAGUCCCGUACGGAACG [G6A A42U], the yeast fitness was 0.784. Consider GUUCCAUUGGCGUAAUGGUAACGCGUCUCCCUCCUAAGGAGCAGACUGCGGGUUCGAGUCCCGUACGGAACG [G6A A42C], for which the yeast fitness was determined as 0.894. The value for GUUCCAUUGGCGUAAUGGUAACGCGUCUCCCUCCUAAGGAGGAGACUGCGGGUUCGAGUCCCGUACGGAACG [G6A A42G] was 0.848; that for GUUCCAUUGGCGUAAUGGUAACGCGUCUCCCUCCUAAGGAGAAGACUGCGGGUUCGAGUCCCGUCCGGAACG [G6A A65C] was 0.945; that for GUUCCAUUGGCGUAAUGGUAACGCGUCUCCCUCCUAAGGAGAAGCGUGCGCGUUCGAGUCCCGUACGGAACG [G6A A45C C46G G51C] was at most 0.5. The value for GUUCCAUUGGAGUCAUGGCAACGCGUCUCCCACCUAAGGAGCAGACUGCGGGUUCGAGUCCCGUACGGAACG [G6A C11A A14C U19C U32A A42C] was 0.664. The value for GUUCCAUUGGAGUAAUGGUAACGCGUCUCCCUCCUAAGGAGAAGACUGUGGGUUCGAGUCCCGUGCGGAACG [G6A C11A C49U A65G] was at most 0.5; that for GUUCCAUUGGAGUAAUGGUAACGCGUCUCCCUCCUAAGGGGAAGACUGCGGGUUCCAGUCCCGUACGGAACG [G6A C11A A40G G56C] was at most 0.5. For GUUCCAUUGGCGUAAUGGUAACGCGUCUCCCUCCUAAGGAGAAGACUGCGGGUUCGUGUCCCGUACGGAACG [G6A A57U], the yeast fitness was determined as 0.629. The value for GUUCCAUUGGCGUAAUGGUAACGCGUCUCCCUCCUAAGGAGAAGACUGCGGGUUCGCGUCCCGUACGGAACG [G6A A57C] was 0.627; that for GUUCCAUUGGCGUAAUGGUAACGCGUCUCCCUCCUAAGGAGAAGACUGCGGGUUCGGGUCCCGUACGGAACG [G6A A57G] was 0.929; that for GUUCCAUUGGAGUAAUGGUAACGCGUCUCCCUCCUAAGGAGAAGACUGCGGGUUCGCGUCCCGUACGAAACG [G6A C11A A57C G68A] was 0.549. The value for GUUCCAUUGGAGUAAUGGUAACGCGUCUCCCUCCUAGGGAGAAGACUGCGGGUUCGAGUCCCGUACGCAACG [G6A C11A A37G G68C] was 0.562; that for GUUCCAUUGGCGUAAUGGUAACGCGUCUCCCUCCUAAGGAGAAGACUGCGGGUUCGCGUCCCGUCCGGACCG [G6A A57C A65C A70C] was 0.609; that for GUUCCAUUGGCGUAAUGGUAACGCGUCUCCCUCCUAAGGAGGAGACUGCGGGUUCGAGUCGCGUAAGGAACG [G6A A42G C61G C66A] was at most 0.5. The value for GUUCCAUUGGCGUAAUGGUAACGCGUCUCCCUCCUAAGGAGAAGACUGCGGGUUCGCGUCCCGUCCGGAACG [G6A A57C A65C] was 0.541; that for GUUCCAUUGGCGUAAUGGUAACGCGUCUCCCUCCUAAGGUGAAGACUGCGGGAUCGAGUCACGUUCGGUACG [G6A A40U U53A C61A A65U A69U] was 0.511; that for GUUCCAUUGGCGUAAUGGUAACGCGUCUCCCUCCUAAGGAGAAGACUGCGGGUUCGUGUCCCGUACGUAGCG [G6A A57U G68U A70G] was at most 0.5. For the variant GUUCCAUUGGCGUAAUGGUAACGCGUCUCCCUCCUAAGGAGAAGACUGCGGGUUCGAGUCCCGUACGGCACG [G6A A69C], the yeast fitness was found to be 0.866. The value for GUUCCAUUGGCGUAAUGGUAACGCGUCUCCCUCCUAAGGGGGAGACUGCGGGUUCGAGCCCCGUACGGAACG [G6A A40G A42G U59C] was 0.675.

With GUUCCAUUGGCGUAAUGGUAACGCGUCUCCCUCCUAAGGAGCAGACUGCGGGGUCGAGUCCCGUACCGAACG [G6A A42C U53G G67C], the yeast fitness is at most 0.5. In the case of GUUCCAUUGGAGUAAUGGUAACGCGUCUCCCUCCUAAGGGGAAGACUGCGGGUUCCAGUCCCGUCCAGAACG [G6A C11A A40G G56C A65C G67A], the yeast fitness was at most 0.5. Under GUUCCAUUGGAGUAAUGGUAACGCGUCUCCCUCCUAAGGAGAAGACUGCGGGUUCGAGUCACGUACGGAACG [G6A C11A C61A] stands at most 0.5; under GUUCCAUUGGAGUAAUGGUAAGGCGUCUCCCUCCUAAGGAGAAGACUGCGGGUUCGAGUCCCGUACGGAACG [G6A C11A C22G], at most 0.5.

On to GUUCCAUUGGCGUAAUGGUAACGCGUCUCCCUCCUAAGGAGAAGCCUGCGGGUUCGAGUCCCGUACGGAGCG [G6A A45C A70G], for which the yeast fitness was 0.536.

In the case of GUUCCAUUGGCGUAAUGGUAACGCGUCUCCCUCCUAAGGUGAAGAAUGCGGGUUCGAGUCCCGUACGGAACG [G6A A40U C46A], the yeast fitness amounted to 0.657.
